Data from ChEMBL document CHEMBL1143831, “Small molecule inhibitors of aggregation indicate that amyloid beta oligomerization and fibrillization pathways are independent and distinct” (J Biol Chem, 2007).
Where a name gives a salt, the structure may show the parent alone. The source made the active and inactive calls. The rule behind the calls is not given here.

Key:
[1] = Inhibition of synthetic amyloid beta42 oligomer formation by Western blot
In short: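 Aβ42 (NaOH stock, 45 µM final) incubated in PBS pH 7.4, 0.02% sodium azide at room temperature without stirring for 5 days, with compound at 300 µM in DMSO; vehicle controls at 1% DMSO. Aliquots were mixed 1:1 with 2x SDS sample buffer, boiled 5 min, and run on 4-20% Tris-HCl gels. The gels were transferred to nitrocellulose and probed with A11 anti-oligomer antibody, with 6E10 also used.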

[2] = Inhibition of synthetic amyloid beta-42 oligomerization by ELISA
[3] = Inhibition of synthetic amyloid beta-42 fibrillation at 300 uM by light scattering analysis relative to control
In short: (§1)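 Aβ42 (45 µM final) from 2 mM NaOH stock, diluted into 10 mM HEPES, 100 mM NaCl, 0.02% sodium azide, pH 7.4; stirred at room temperature 4 days with compound in DMSO (controls 1% DMSO). Turbidity at 400 nm, corrected by the 400 nm reading of supernatant after 14,000 rpm, 30 min centrifugation; triplicate, relative to control.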

[4] = Inhibition of synthetic amyloid beta-42 fibrillation at 30 uM by ThT fluorescence analysis relative to control
In short: (§2)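 Aβ42 (45 µM final) from 2 mM NaOH stock, sonicated, diluted into 10 mM HEPES, 100 mM NaCl, 0.02% sodium azide, pH 7.4; stirred at room temperature 4 days with compound in DMSO (controls 1% DMSO). Aliquot mixed with 3 µM ThT; ex 442 nm, em 482 nm; corrected with parallel protein-free reactions; triplicate, % of control.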

[5] = Inhibition of synthetic amyloid beta42 fibrillation at 300 uM by ThT fluorescence analysis relative to control; in short: as §2
[6] = Inhibition of synthetic amyloid beta-42 fibrillation at 30 uM by light scattering analysis relative to control; in short: as §1

Molecule	Activity [1]	IC50 [2]	also measured
COc1cccc(C=O)c1O	inactive	6.15 µM	
CCN(CC)c1ccc2c(-c3ccccc3C(C)=O)c3ccc(=[N+](CC)CC)cc-3oc2c1		310 µM	
COc1ccc2nc3cc(Cl)ccc3c(NC(C)CCCN(CCCl)CCCl)c2c1 (stereo not given)		2050 µM	
O=C1C=Cc2ccccc2C1=O [1,2-NAPHTHOQUINONE]	inactive	11.5 µM	
O=C(c1ccccc1O)c1ccccc1O [2,2'-DIHYDROXYBENZPHENONE]		244 µM	
CNc1ccc2nc3ccc(N)cc3[s+]c2c1 [AZURE C]	inactive	0.09 µM	
CCN(CCO)c1ccc(/N=N/c2sc3cc(OC)ccc3[n+]2C)cc1 [BASIC BLUE 41]	inactive	0.12 µM	
COc1cc(-c2ccc(/N=N/c3ccc4c(S(=O)(=O)O)cc(S(=O)(=O)O)c(N)c4c3O)c(OC)c2)ccc1/N=N/c1ccc2c(S(=O)(=O)O)cc(S(=O)(=O)O)c(N)c2c1O [CHICAGO SKY BLUE SODIUM]	inactive	2.58 µM	
Nc1c(/N=N/c2ccc(-c3ccc(/N=N/c4cc(S(=O)(=O)O)c5ccccc5c4N)cc3)cc2)cc(S(=O)(=O)O)c2ccccc12 [CONGO RED]	inactive	10 µM	
COc1cc(/C=C/C(=O)CC(=O)/C=C/c2ccc(O)c(OC)c2)ccc1O [CURCUMIN]		361 µM	
COc1cccc2c1C(=O)c1c(O)c3c(c(O)c1C2=O)C[C@@](O)(C(C)=O)C[C@@H]3O[C@H]1C[C@H](N)[C@H](O)[C@H](C)O1 [DAUNORUBICIN HYDROCHLORIDE]	inactive	7.48 µM	
O=C(O)c1ccccc1-c1c2cc(Br)c(=O)c(Br)c-2oc2c(Br)c(O)c(Br)cc12 [EOSIN Y SODIUM]		2790 µM	
COc1ccc2c(c1)c(CC(=O)O)c(C)n2C(=O)c1ccc(Cl)cc1 [INDOMETHACIN]		958 µM	
O=C1C=CC(=O)c2c(O)cccc21 [JUGLONE]	Active	67.6 µM	
O=c1cc2oc3cc(O)c(-c4ccc(O)cc4O)cc3nc-2cc1-c1ccc(O)cc1O [LACMOID]	inactive	25.5 µM	
C=C1c2c(Cl)ccc(O)c2C(=O)C2=C(O)[C@]3(O)C(=O)C(C(N)=O)=C(O)[C@@H](N(C)C)[C@@H]3[C@@H](O)[C@H]12.O=C(O)c1cc(S(=O)(=O)O)ccc1O [MECLOCYCLINE SULFOSALICYLATE]	inactive	0.25 µM	
O=c1c(O)c(-c2cc(O)c(O)c(O)c2)oc2cc(O)cc(O)c12 [MYRICETIN]	Active	107 µM	
Cc1ccc2ccc3ccc(C)nc3c2n1 [NEOCUPROINE]	inactive	17.4 µM	
CC(Cc1ccc(O)c(O)c1)C(C)Cc1ccc(O)c(O)c1 (stereo not given) [NORDIHYDROGUAIARETIC ACID]	inactive	14.5 µM	
OCCN1CCN(CCCN2c3ccccc3Sc3ccc(Cl)cc32)CC1 [PERPHENAZINE]		26.1 µM	
O=S1(=O)OC(c2ccc(O)cc2)(c2ccc(O)cc2)c2ccccc21 [PHENOLSULFONPHTHALEIN]		426 µM	
CO[C@H]1/C=C/O[C@@]2(C)Oc3c(C)c(O)c4c(O)c(cc(O)c4c3C2=O)NC(=O)/C(C)=C\C=C\[C@H](C)[C@H](O)[C@@H](C)[C@@H](O)[C@@H](C)[C@H](OC(C)=O)[C@@H]1C [RIFAMYCIN]	inactive	31.6 µM	
CN(C)[C@@H]1C(O)=C(C(=O)NCN2CCCC2)C(=O)[C@@]2(O)C(O)=C3C(=O)c4c(O)cccc4[C@@](C)(O)[C@H]3C[C@@H]12 [ROLITETRACYCLINE]	inactive	1.87 µM	
C1CCSC1 [TETRAHYDROTHIOPHENE]	Active	122 µM	
CETRIMIDE [listing 1 of 2 here]		15.9 µM	
CETRIMIDE [listing 2 of 2 here]	inactive		Activity [3]: inactive; inhibition [4]: 112%; inhibition [5]: 0.7%
N,N,N-trimethylhexadecan-1-aminium bromide	inactive		Activity [6]: Active; Activity [3]: inactive; inhibition [4]: 9.8%; inhibition [5]: 0.5%
